Screening results from PubChem.
Only some compounds are listed: those with a hit (about 4.9% of all), similar ones and a draw of the others.
STAT1 act – increases IFN-gamma driven STAT1 reporter signal | NIH 3T3 STAT1-luciferase reporter, luminescence; 100% = IFN-gamma alone, no compound | activation (% of control), % at 5.5 µM | 200,000 tested, 2.6% active;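 active means activation above the screen-wide mean activation plus 3 SD, cut at about 130% in these data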
STAT3 inh – inhibitors of IL-6 induced STAT3 signaling; U3A cells, IL-6 STAT3-luciferase reporter, luminescence; host cell line lacks STAT1; inhibition, % at 5.5 µM; 190,000 tested, 0.89% active; AID 862;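 active means inhibition above the mean inhibition across all screened compounds plus 3 SD, cut at about 44% in these data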
NF-kB neuron act – compounds increasing NF-kB expression in human neuronal cells; NF-kB reporter expression; active compounds read high; 190,000 tested, 1.6% active; fold change at 12.5 µM; in the data active means fold change above about 3.3
APP 5'UTR act – APP 5'UTR luciferase reporter activation. activation, % at 2 µM. 190,000 tested, 1% active. SH-SY5Y APP 5'UTR luciferase reporter, luminescence; zero percent = DMSO vehicle wells;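 active means activation above a set limit, based on mean plus 3 SD of controls, cut at about 140% in these data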
STAT1 inh-1 – STAT1 signaling inhibition; 200,000 tested, 0.35% active; AID 920; NIH 3T3 STAT1-luciferase reporter, IFN-gamma, luminescence; inhibition, % at 5.5 µM;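 active means inhibition above a set limit, the mean inhibition across all tested compounds plus 3 SD, cut at about 34% in these data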
STAT3 activator – increases IL-6 driven STAT3 reporter signal | U3A cells, IL-6 STAT3-luciferase reporter, luminescence; 100% = signal with IL-6 EC80 alone | activation (% of control), % at 5.6 µM | 190,000 tested, 0.91% active | AID 871;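 active means activation above the screen-wide mean of compound activation plus 3 SD, cut at about 130% in these data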
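Test system: human U3A cells carrying STAT3-luciferase construct; control set: IL-6-only wells as 100% reference; timing: compound pre-incubation 1 h before IL-6, then 6 h stimulation at 37 °C; also added: IL-6 stimulus at 33 ng/mL final; evaluation: % activation versus median of IL-6-stimulated wells; detection: reporter luminescence signal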
STAT1 inh-2 – STAT1 inhibition, confirmation assay; shares compounds with STAT1 inh-1; NIH 3T3 STAT1-luciferase reporter, IFN-gamma, luminescence; inhibition, % at 5.5 µM; 200 tested, 55% active;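 active means triplicate mean inhibition exceeding the hit cutoff computed for the primary STAT1 screen, cut at about 35% in these data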
NFkB inh – NF-kappaB inhibition in STAT1 inhibitor counter-screen; shares compounds with STAT1 inh-1; HEK293T NF-kB luciferase reporter, TNF-alpha induced, luminescence; inhibition, % at 5.7 µM; 200 tested, 30% active; AID 1303;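 active means inhibition above the mean of solvent-only control wells plus 3 SD of those wells, cut at about 15% in these data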
STAT3 inh STAT1c – inhibits STAT3, counter-screen to STAT1 inhibitors; shares compounds with STAT1 inh-1; AID 1310; inhibition, % at 5.7 µM; 200 tested, 20% active; U3A cells, IL-6 STAT3 luciferase reporter, luminescence; cells lacking STAT1;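 active means inhibition above the mean of solvent-only control wells plus 3 SD, set per campaign, cut at about 25% in these data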
Of the large screens only hits and unclear results are named; the others gave an inactive call (follow-up assays come after a bar, where shown).

Cc1ccc(-c2cc(C(F)F)nc(S(C)(=O)=O)n2)cc1	none | STAT1 inh-2 inactive | NFkB inh inactive | STAT3 inh STAT1c inactive
O=C(Nc1cccnc1)Nc1ccc2c(c1)OCO2	none
Cn1c(-c2c(N)n(CCc3ccccc3)c3nc4ccccc4nc23)nc2ccccc21	none
COc1ccc(/C=C(\C#N)C(=O)OCC(=O)NC(C)c2ccccc2)cc1 (stereo not drawn)	none
O=C(CSc1nnc2c(n1)[nH]c1ccc(S(=O)(=O)N3CCOCC3)cc12)Nc1ccc(F)c(F)c1	none
CCCCC(=O)N/N=C(C)/C=C/c1ccccc1F	STAT1 inh-1 45.3 | STAT1 inh-2 inactive | NFkB inh inactive | STAT3 inh STAT1c inactive
CCOC(=O)c1oc2cccc(OCC(O)CNC(C)C)c2c1C (stereo not drawn)	none
O=C(N/N=C/c1ccncc1)c1nn(Cc2ccccc2)c(=O)c2ccccc12	STAT1 inh-1 39 | STAT1 inh-2 inactive | NFkB inh inactive | STAT3 inh STAT1c inactive
O=C(Nc1nnc(-c2ccc3c(c2)OCCO3)o1)C1CCCCC1	none
Cc1ccccc1-c1noc(N)c1C#N	STAT1 inh-1 35 | STAT1 inh-2 42 | NFkB inh inactive | STAT3 inh STAT1c inactive
O=C(COC(=O)c1cccnc1)Nc1ccc2c(c1)OCO2	none
CCCn1c2c(c(O)c(C(=O)NC)c1=O)CCCC2	none
CCN(CC)c1ccc(C(=O)OCC(=O)Nc2ccc3[nH]c(=O)[nH]c3c2)cc1	none
C=C(C)CNC(=S)NNC(=O)CCn1c2ccc(Cl)cc2c2cc(Cl)ccc21	none
O=C(c1ccncc1)c1ccc(NC(=O)c2cccs2)cc1	none
COc1ccc(/C=N/Nc2ccc(C(=O)O)cc2)cc1Br	STAT1 inh-1 61 | STAT1 inh-2 inactive | NFkB inh 49 | STAT3 inh STAT1c inactive
O=C(NCC1CCCO1)C(c1ccc(N2CCOCC2)cc1)N(C(=O)Cn1nnc2ccccc21)c1ccccc1F (stereo not drawn)	none
CCC(/C=C1\Sc2ccc(OC)cc2N1CC)=C\c1sc2ccc(OC)cc2[n+]1CCCS(=O)(=O)[O-]	STAT1 inh-1 41 | STAT1 inh-2 inactive | NFkB inh inactive | STAT3 inh STAT1c inactive
Cc1ccc(C(O)(C(=O)NNS(=O)(=O)c2ccc(C)cc2)c2ccc(C)cc2)cc1	none
c1ccc(CN2CCN(c3ncnc4c3[nH]c3ccccc34)CC2)cc1	STAT1 inh-1 41 | STAT1 inh-2 48 | NFkB inh 22 | STAT3 inh STAT1c inactive
c1cncc(CNc2ncnc3sccc23)c1	none
CCC(=O)NC(=S)Nc1ccc(NC(=S)NC(=O)c2ccccc2)cc1	STAT1 inh-1 83.2 | STAT1 inh-2 52.6 | NFkB inh 38.5 | STAT3 inh STAT1c inactive
O=C(O)c1cc(/C=C/c2ccc(N3CCOCC3)cc2)nc2ccccc12	STAT1 inh-1 39 | STAT1 inh-2 inactive | NFkB inh 38 | STAT3 inh STAT1c inactive
COc1cccc(N2CCN(c3ncnc4c3[nH]c3ccccc34)CC2C)c1 (stereo not drawn)	STAT1 inh-1 35 | STAT1 inh-2 46 | NFkB inh 25 | STAT3 inh STAT1c 37
O=C(CSc1nc2ccccc2c(=O)[nH]1)c1ccc(O)cc1O	STAT1 inh-1 64.1 | STAT1 inh-2 43.4 | NFkB inh inactive | STAT3 inh STAT1c inactive
Cn1c(C(=O)N2CCN(c3ccc([N+](=O)[O-])cc3)CC2)cc2c(=O)[nH]c3ccccc3c21	STAT1 inh-1 50.9 | STAT1 inh-2 34.5 | NFkB inh inactive | STAT3 inh STAT1c inactive
COc1ccc(CCNC(=O)Cn2c(=O)n(-c3cc(F)ccc3F)c(=O)c3sccc32)cc1OC	STAT1 inh-1 53 | STAT1 inh-2 inactive | NFkB inh inactive | STAT3 inh STAT1c inactive
Cc1ccc(SCCC(=O)Nc2cccc(N(C)S(C)(=O)=O)c2)cc1	none
COc1ccc(CCNC(=O)Cn2c(=O)n(-c3ccc(F)cc3F)c(=O)c3sccc32)cc1OC	STAT1 inh-1 40 | STAT1 inh-2 inactive | NFkB inh inactive | STAT3 inh STAT1c inactive
O=C(CSc1nc2c(c(=O)n1-c1ccccc1)SCC2)N1CCN(c2ccccc2)CC1	STAT1 inh-1 45 | STAT1 inh-2 53 | NFkB inh 16 | STAT3 inh STAT1c inactive
N/C(=N\OC(=O)c1cccc(Cl)c1)c1cccnc1	none
CCOC(=O)C(=CNc1ccc(NC2=NCC(C)S2)cc1)C(=O)OCC (stereo not drawn)	STAT1 inh-1 59.9 | STAT1 inh-2 58.6 | NFkB inh 38.4 | STAT3 inh STAT1c inactive
CCOC(=O)c1cnc(SCc2ccc(C(C)(C)C)cc2)nc1N	none
COc1ccccc1-c1cc(C(F)(F)F)nc(S(C)(=O)=O)n1	STAT1 inh-1 39.9 | STAT1 inh-2 43.8 | NFkB inh inactive | STAT3 inh STAT1c inactive
COc1cc(C)c(Br)cc1S(=O)(=O)NCc1ccccc1	none
CCNc1sc(C(=O)c2cccs2)c(N)c1-c1nc2ccccc2s1	none
CN(CCc1cnn(C)c1)Cc1cn[nH]c1-c1ccc(-c2ccccc2)cc1	none
CC1C(=O)NN=C1C(=O)N/N=C\C(Br)=C\c1ccccc1 (stereo not drawn)	STAT1 inh-1 81.3 | STAT1 inh-2 40.5 | NFkB inh inactive | STAT3 inh STAT1c inactive
CCOc1cc(-c2noc(N)c2C#N)cc(OCC)c1OCC	STAT1 inh-1 39.6 | STAT1 inh-2 42.4 | NFkB inh inactive | STAT3 inh STAT1c inactive
CS(=O)(=O)c1nc(-c2ccco2)cc(C(F)(F)F)n1	STAT1 inh-1 39.3 | STAT1 inh-2 40.1 | NFkB inh inactive | STAT3 inh STAT1c inactive
Cn1cc([N+](=O)[O-])c(C(=O)Nc2ccc3nc(-c4ccccc4)[nH]c3c2)n1	none
CC(C)(c1ccccc1)c1ccc(OCCn2cnc3ccccc3c2=O)cc1	none
COc1ccc(C(=O)/C(C#N)=N/Nc2cccc([N+](=O)[O-])c2)cc1	STAT1 inh-1 44 | STAT1 inh-2 inactive | NFkB inh inactive | STAT3 inh STAT1c inactive
CC1=C(C)/C(=N\OS(=O)(=O)c2ccc(C)cc2)C=CC1=O	none
CCOC(=O)N1CCN(C(=O)c2ccc(Cn3c(=S)[nH]c4cc(OCC)c(OCC)cc4c3=O)cc2)CC1	STAT1 inh-1 45 | STAT1 inh-2 61 | NFkB inh 30 | STAT3 inh STAT1c inactive
Cc1cccc(N/N=C(\C=N\N)C(=O)c2ccc(Br)cc2)c1	none
COc1ccc(CNc2ncnc3cc(Cl)ccc23)cc1OC	STAT1 inh-1 41 | STAT1 inh-2 35 | NFkB inh inactive | STAT3 inh STAT1c inactive
O=C(O)COn1c(-c2ccc(Cl)cc2)nc2ccc(Cl)cc21	none
